Laboratory results published in publication PMC12700136 (Journal of medicinal chemistry, 2025).
Like-named read-outs stand apart in the source and are kept apart here.

How the values were obtained:
[1] = molecular target: T1, ClpP (Homo sapiens, UniProt Q16740); experiment: Thermal shift assay; assay type: binding; conditions: MDA-MB-468 lysates; for ClpP binding/stabilization by TSA (comparison in words): heated at 67 °C, WB
Method in brief: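 Test compound at increasing concentrations added to 10 μg MDA-MB-468 lysate, 15 min at 23 °C. Heated 67 °C for 3 min, precipitated 3 min at 23 °C, spun 14,000 rpm, 20 min, 4 °C. Soluble ClpP detected by anti-ClpP immunoblot against unheated and no-compound controls; quantified as mean ± SD of two independent experiments.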

[2] = tested on: BT-474 cells; experiment: Viability assay; assay type: cell-based, human; conditions: BT-474, 72 h; for IC50: read-out: IC50 (viability)
Method in brief: (§1)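 Cells (DMEM/F12 + GlutaMax, 10% FBS, 1% pen-strep) seeded at 5,000 per well 24 h before dosing, in quadruplicate. Medium replaced with test compound-containing medium for 72 h. Viability read after 3 h AlamarBlue incubation by colorimetric change, normalized to vehicle control. IC50 from curves; mean ± SD of three independent experiments.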

[3] = tested on: MDA-MB-231 cells; experiment: Viability assay; assay type: cell-based, human; conditions: MDA-MB-231, 72 h; for IC50: read-out: IC50 (viability)
Method in brief: as §1

[4] = Mouse pharmacokinetic study; assay type: in vivo; conditions: Swiss albino mice, single IP administration, 50 mg/kg
Method in brief: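 Three male Swiss Albino mice received a single intraperitoneal dose in 100% v/v normal saline. About 60 μL of blood was drawn at 0.5, 2 and 8 h. Plasma was stored at −70 °C until a fit-for-purpose LC-MS/MS assay. Concentrations are the average of the 3 mice, with ± SEM.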

[5] = tested on: MCF-7 cells; experiment: Viability assay; assay type: cell-based, human; conditions: for IC50: read-out: IC50 (viability)
Method in brief: as §1

[6] = tested on: ONC212-resistant MDA-MB-468 cells; experiment: Viability assay; assay type: cell-based, human; conditions: for IC50: read-out: IC50 (viability); for increase in the IC50 value, resistant vs wild-type cells: ONC212-resistant vs wild-type MDA-MB-468, 72 h
Method in brief: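 Resistant MDA-MB-468 line selected by continuous 50 nM reference ClpP agonist, medium changed every 3 days. Cells expanded drug-free and re-exposed over several cycles until growth exceeded death. Wild-type and resistant cells seeded at 5,000 per well, quadruplicate, and dosed 72 h. AlamarBlue read after 3 h, normalized to vehicle; mean ± SD, three independent experiments.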

[7] = tested on: DAP13; experiment: DAP13 degradation assay; assay type: cell-based, human; conditions: 24 h, MDA-MB-468 cells; for DAP13 degraded: 25 nM; for DAP13 degradation at high concentrations: 100, 150 and 200 nM
[8] = tested on: MDA-MB-468 cells; experiment: Seahorse mitochondrial respiration assay; assay type: cell-based, human; conditions: 50 nM for 12, 24 and 48 h
Method in brief: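 Cells were plated at 250,000 per well and treated for 12, 24 or 48 h. One hour before reading, medium was changed to XF DMEM (1 mM pyruvate, 2 mM glutamine, 10 mM glucose, pH 7.4). The Mito Stress Test used final 1 μM oligomycin, 1 μM FCCP and 0.5 μM antimycin A. OCR was read at baseline and after sequential oligomycin, FCCP and rotenone additions.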

[9] = molecular target: purified human ClpP (hClpP) (Homo sapiens, UniProt Q16740); experiment: Differential scanning fluorimetry; assay type: binding; conditions: vs DMSO
Method in brief: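 Human ClpP lacking mitochondrial sequence, expressed in E. coli BL21(DE3) as N-terminal 2x(His6-thrombin)-SUMO-TEV fusion (1 mM IPTG, 4 h, 37 °C), cobalt-resin purified. Protein at 0.5 mg/mL final in 25 mM Tris-HCl pH 7.5 with SYPRO Orange; held 25 °C 2 min, ramped 25–95 °C at 0.05 °C/s. ΔTm versus DMSO; mean ± SD, four independent experiments.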

[10] = molecular target: T1, ClpP; experiment: Thermal shift assay; assay type: cell-based; conditions: MDA-MB-468 cells treated 30 min
Method in brief: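 MDA-MB-468 cells seeded at 1 million per well the day before, then exposed to test compound for 30 min at 37 °C. Washed in PBS, scraped into PBS with […] inhibitors, heated 67 °C for 3 min, lysed by freeze–thaw, spun 14,000 rpm 20 min at 4 °C. Soluble ClpP immunoblotted; normalized quantification, mean ± SD of two independent experiments.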

[11] = tested on: MDA-MB-468 cells; experiment: Flow-cytometry-based apoptosis detection; assay type: cell-based, human; conditions: 1 μM, 72 h
Method in brief: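 MDA-MB-468 cells given DMSO or 1 μM test compound for 72 h at 37 °C, 5% CO2. Washed twice in FACS buffer (50 mM PBS, 2 mM EDTA, 2% FBS), stained with fixable viability dye eFluor 780 for 30 min at 4 °C, washed, then analysed by flow cytometry for dead-cell labelling.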

[12] = tested on: SK-BR-3 cells; experiment: Viability assay; assay type: cell-based, human; conditions: SK-BR-3, 72 h; for IC50: read-out: IC50 (viability)
Method in brief: as §1

[13] = tested on: MDA-MB-468 cells; experiment: Western blot analysis of apoptosis markers; assay type: cell-based, human; conditions: 1 μM, 72 h
Method in brief: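 MDA-MB-468 cells exposed to vehicle or 1 μM test compound for 72 h. Lysates probed by immunoblot for apoptosis markers including caspase-3. Blots representative of two independent experiments.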

[14] = tested on: MDA-MB-468 cells; experiment: Viability assay; assay type: cell-based, human; conditions: for IC50: read-out: IC50 (viability)
Method in brief: as §1

[15] = tested on: cancer cells; conditions: cited from earlier work

T1 sequence (Q16740 57-277): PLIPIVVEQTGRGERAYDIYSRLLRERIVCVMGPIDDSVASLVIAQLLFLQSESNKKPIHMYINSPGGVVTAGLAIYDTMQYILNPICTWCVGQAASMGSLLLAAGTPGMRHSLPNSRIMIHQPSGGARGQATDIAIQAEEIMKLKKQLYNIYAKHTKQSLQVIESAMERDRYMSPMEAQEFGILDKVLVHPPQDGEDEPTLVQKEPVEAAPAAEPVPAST
Sequence of purified human ClpP (hClpP) (Q16740 57-277): as above

Structure (SMILES): NCCCCCc1cc(C(F)(F)F)ccc1CN1C(=O)C2=C(CCN(Cc3ccccc3)C2)N2CCN=C12 [Compound 1, 4-(2-(5-Aminopentyl)-4-(trifluoromethyl)benzyl)-7-benzyl-2,4,6,7,8,9-hexahydroimidazo[1,2-a]pyrido[3,4-e]pyrimidin-5(1H)-one]
- ClpP binding/stabilization by TSA (comparison in words) [1]: marginally improved binding to ClpP compared to ONC212

Structure (SMILES): N#Cc1cccc(CN2CCC3=C(C2)C(=O)N(Cc2ccc(C(F)(F)F)cc2CCCCCN)C2=NCCN23)c1 [Compound 2, 3-((4-(2-(5-Aminopentyl)-4-(trifluoromethyl)benzyl)-5-oxo-1,2,4,5,8,9-hexahydroimidazo[1,2-a]pyrido[3,4-e]pyrimidin-7(6H)-yl)methyl)benzonitrile]
- improvement in ClpP binding compared to ONC212 and compound 1 ([1]; TSA): approximately 2 fold

Structure (SMILES): NCCCCCc1cc(F)ccc1CN1C(=O)C2=C(CCN(Cc3ccccc3)C2)N2CCN=C12 [Compound 3, 4-(2-(5-Aminopentyl)-4-fluorobenzyl)-7-benzyl-2,4,6,7,8,9-hexahydroimidazo[1,2-a]pyrido[3,4-e]pyrimidin-5(1H)-one]
- ClpP binding/stabilization by TSA (comparison in words) [1]: weaker ClpP binding

Structure (SMILES): CC(=O)NCCCCCc1cc(C(F)(F)F)ccc1CN1C(=O)C2=C(CCN(Cc3ccccc3)C2)N2CCN=C12 [Compound 5, N-(5-(2-((7-Benzyl-5-oxo-1,2,6,7,8,9-hexahydroimidazo[1,2-a]pyrido[3,4-e]pyrimidin-4(5H)-yl)methyl)-5-(trifluoromethyl)-phenyl)pentyl)acetamide]
- ClpP binding/stabilization by TSA (comparison in words) [1]: much reduced binding to ClpP

Structure (SMILES): CC(=O)NCCCCCc1cc(C(F)(F)F)ccc1CN1C(=O)C2=C(CCN(Cc3cccc(C#N)c3)C2)N2CCN=C12 [Compound 6, N-(5-(2-((7-(3-Cyanobenzyl)-5-oxo-1,2,6,7,8,9-hexahydroimidazo[1,2-a]pyrido[3,4-e]pyrimidin-4(5H)-yl)-methyl)-5-(trifluoromethyl)phenyl)pentyl)acetamide]
- ClpP binding/stabilization by TSA (comparison in words) [1]: much reduced binding to ClpP

Structure (SMILES): CN(C)CCCCCc1cc(C(F)(F)F)ccc1CN1C(=O)C2=C(CCN(Cc3cccc(C#N)c3)C2)N2CCN=C12 [Compound 7, 3-((4-(2-(5-(Dimethylamino)pentyl)-4-(trifluoromethyl)-benzyl)-5-oxo-1,2,4,5,8,9-hexahydroimidazo[1,2-a]pyrido[3,4-e]pyrimidin-7(6H)-yl)methyl)benzonitrile]
- ClpP binding/stabilization by TSA (comparison in words) [1]: recovered to the same level as that of compound 2

Structure (SMILES): CNC(=O)CN(C)CCCCCc1cc(C(F)(F)F)ccc1CN1C(=O)C2=C(CCN(Cc3cccc(C#N)c3)C2)N2CCN=C12 [Compound 8, 2-((5-(2-((7-(3-Cyanobenzyl)-5-oxo-1,2,6,7,8,9-hexahydroimidazo[1,2-a]pyrido[3,4-e]pyrimidin-4(5H)-yl)-methyl)-5-(trifluoromethyl)phenyl)pentyl)(methyl)amino)-N-methylacetamide]
- ClpP binding/stabilization by TSA (comparison in words) [1]: recovered to the same level as that of compound 2

Structure (SMILES): N#Cc1cccc(CN2CCC3=C(C2)C(=O)N(Cc2ccc(C(F)(F)F)cc2OCCN)C2=NCCN23)c1 [Compound 9, 3-((4-(2-(2-Aminoethoxy)-4-(trifluoromethyl)benzyl)-5-oxo-1,2,4,5,8,9-hexahydroimidazo[1,2-a]pyrido[3,4-e]pyrimidin-7(6H)-yl)methyl)benzonitrile]
- concentration at which ClpP was stabilized (TSA) [1]: 0.313 µM
- ClpP binding/stabilization by TSA (comparison in words) [1]: superior stabilization of ClpP
- fold improvement of IC50 vs ONC212 [2]: approximately 4 fold
- IC50 ([2]; Homo sapiens): 8 nM
- IC50 ([3]; Homo sapiens): 13.9 nM
- fold improvement of IC50 vs ONC212 [3]: approximately 3.5 fold
- bioavailability (plasma concentrations) [4]: bioavailable in mice via IP injection
- tolerability [4]: well tolerated
- IC50 ([5]; Homo sapiens, MCF7, 72 h): 7 nM
- fold improvement of IC50 vs ONC212 ([5]; MCF-7, 72 h): approximately 9 fold
- IC50 ([6]; Homo sapiens, MDA-MB-468, 72 h): 27.7 nM
- increase in the IC50 value, resistant vs wild-type cells [6]: 2.6 fold
- DAP13 degraded [7]: more than 50%
- DAP13 degradation at high concentrations [7]: degraded DAP13
- effect on basal respiration, ATP generation and maximal respiration [8]: reduced basal respiration, ATP generation and maximal respiration at all time points tested
- thermal shift of purified hClpP (DSF) [9]: very significant thermal shift
- concentration at which ClpP was stabilized (TSA in live cells) [10]: 0.08 µM
- late-stage apoptosis (eFluor 780) [11]: effectively induced late-stage apoptosis
- IC50 ([12]; Homo sapiens): 11.5 nM
- fold improvement of IC50 vs ONC212 [12]: approximately 10 fold
- cleaved caspase 3 and cleaved PARP levels [13]: increased the cleaved caspase 3 and cleaved PARP levels
- protein levels of full-length caspase 3 and PARP [13]: reduction
- IC50 ([14]; Homo sapiens, MDA-MB-468, 72 h): 10.6 nM
- fold improvement of IC50 vs ONC212 ([14]; MDA-MB-468, 72 h): approximately 3.5 fold

Structure (SMILES): CC(=O)NCCOc1cc(C(F)(F)F)ccc1CN1C(=O)C2=C(CCN(Cc3cccc(C#N)c3)C2)N2CCN=C12 [Compound 10, N-(2-(2-((7-(3-Cyanobenzyl)-5-oxo-1,2,6,7,8,9-hexahydroimidazo[1,2-a]pyrido[3,4-e]pyrimidin-4(5H)-yl)-methyl)-5-(trifluoromethyl)phenoxy)ethyl)acetamide]
- ClpP binding/stabilization by TSA (comparison in words) [1]: decreased ClpP binding compared to 9 but similar to ONC212

Structure (SMILES): Cc1ccccc1CN1C(=O)C2=C(CCN(Cc3ccccc3)C2)N2CCN=C12 [ONC201]
- concentrations required to significantly affect cancer cell survival [15]: micromolar range

Structure (SMILES): O=C1C2=C(CCN(Cc3ccccc3)C2)N2CCN=C2N1Cc1ccc(C(F)(F)F)cc1 [ONC212, reference compound]
- concentration at which ClpP was stabilized (TSA) [1]: ≥ 2.5 µM
- IC50 [2]: 32.7 nM
- IC50 [3]: 50.5 nM
- IC50 ([5]; MCF-7, 72 h): 63.7 nM
- increase in the IC50 value, resistant vs wild-type cells [6]: approximately 10 fold
- IC50 ([6]; ONC212-resistant MDA-MB-468, 72 h): 351 nM
- DAP13 degraded [7]: did not significantly degrade DAP13
- DAP13 degradation at high concentrations [7]: degraded DAP13
- effect on basal respiration, ATP generation and maximal respiration [8]: significantly affected these mitochondrial functions only at 48 h
- thermal shift of purified hClpP (DSF) [9]: very significant thermal shift
- concentration at which ClpP was stabilized (TSA in live cells) [10]: 0.63 µM
- late-stage apoptosis (eFluor 780) [11]: effectively induced late-stage apoptosis
- IC50 [12]: 115 nM
- protein levels of full-length caspase 3 and PARP [13]: reduction
- IC50 ([14]; MDA-MB-468 (wild-type), 72 h): 35.2 nM
